Experimental data reported in the EternaBench riboswitch data.

System: MS2 coat protein
Assay: apparent Kd, MS2 coat protein; higher = weaker binding; RNA-MaP array; FMN 200 µM where present
Method in brief: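 Green signal was scaled to red-channel RNA signal and control-cluster median Fmax, and the apparent Kd was taken as the median of filtered per-cluster binding-curve fits. The binding series used SNAP-549-labelled MS2 coat protein from 0.7 or 1.5 nM, doubling to 3 µM, on designs transcribed by stalled E. coli RNA polymerase on Illumina sequencing-chip clusters. Each series ran without and then with constant ligand in 100 mM Tris-HCl pH 7.5, 80 mM KCl, 4 mM MgCl2, BSA, DTT, yeast tRNA and Tween-20.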

[1] = designed as: OFF switch for flavin mononucleotide, no ligand
[2] = ligand present: flavin mononucleotide, designed as: OFF switch for flavin mononucleotide
[3] = designed as: ON switch for flavin mononucleotide, no ligand
[4] = ligand present: flavin mononucleotide, designed as: ON switch for flavin mononucleotide

Row | Sequence | apparent Kd [1] [nM] | apparent Kd [2] [nM] | apparent Kd [3] [nM] | apparent Kd [4] [nM]
1 | AGAAACUACGAGAAGGACAAAAACGGUGCCGCAAACAUGAGGAUCACCCAUGUAGGAUAUCGUAGUUUCAGGAUCGUGAGAUCA | 14.2 | 84.7 | – | –
2 | CAGUACUGAGGAUAUACAUGAGGAUCACCCAUGUCCCAAAAGUAGGAUACUACUAUUAGUAGAAGGCAGUACUG | 37.4 | 323 | – | –
3 | UGUUGUAUUACAGGAUAUCUAUUAGUUUUUUUUAGAGAAGGGUAUUCACAUGAGGAUCACCCAUGUAUAUACGAGGAAGUUGUG | – | – | 50.2 | 51.7
4 | UUUCCCUGUGUGAGGAUAUACUUGUUUGGGUUUUUGUAGAAGGCACAUGAGGAUCACCCAUGUAUUUUGUCGUG | 43.1 | 111 | – | –
5 | UUUAUGUCAGGAUAUACAUGAGGAUCACCCAUGUAUAUCUUAAAAUAUACAUGGGUAUGUAGAAGGGACCUCCU | 86.5 | 77.1 | – | –
6 | GUGUAGAUAGGAUAUGCUGGAAUCUAGCGAAGCUAGGUUCUACAUGAGGAUCACCCAUGUAGAAGGGUCUACAC | 33.4 | 22.6 | – | –
7 | ACUGUUUGAUUCCUCUUAUACAUGAGGAUCACCCAUGUUAUCGAGGAUAUGCAUUAGAGUGUUUAGCAGAAGGCGAUGUAGUUG | 7.56 | 19.1 | – | –
8 | CCUACAUAUUUUAAGUAUGAUUAACUAGAAGGUAGAUACAUGAGGAUCACCCAUGUUUAGAGAUCUAAGGAUAUAGUAUGUAGC | – | – | 13.3 | 9.45
9 | GUCUACCUAGGAUAUACAUGAGGAUCACCCAUGUACAGUUUCGUCUAGGGAUACUCGCGUAGAAGGAGGUAGAU | 32.2 | 22.9 | – | –
10 | AAAAACAUAGGAUAUACAUGAGGAUCACCCAUGUUAAAAUAAAGAAAGGGAGAAAUAAGUAGAAGGAUGAAAAA | 37.7 | 40.2 | – | –
11 | CUCAAGUGAGGAUAUAUACUUCCAUCAUUUGAGAUAGAAGUAUAGAAGGCACAUGAGGAUCACCCAUGUAUAAC | 136 | 39.7 | – | –
12 | AACUGACAUGAGGAUCACCCAUGUCAGGAUAUGACUUGAUAGAAAAAAAAAUAUCAUGUCAGAAGGGACAUGAA | 16.4 | 13.5 | – | –
13 | UGAUCUAUGUAGAAGGCCCAUAUCUAUAUUUAGGGAGGAUAUACAUGAGGAUCACCCAUGUGUAGAGCUGGUGGACUGGUCAGC | 92.8 | 234 | – | –
14 | UGGGUAAAUGUAGGAUAUCCAUAAUAAUAAUAAGGAGAAGGACAUGAGGAUCACCCAUGUACAGGGAAUUACCCAUUUCCUCUC | 1340 | 1170 | – | –
15 | GGUAGAGAGCAGGAUAUCUUGGGUAAGUAUUGUAGAGAAGGGCUCACAUGAGGAUCACCCAUGUGGUCCAAGAU | 13.9 | 29.8 | – | –
16 | AAGUUAUUAGGAUAUACUUGUGCGAUUUAUACGUUGAUAUUACAUGAGGAUCACCCAUGUAGAAGGAAUAAAAA | 20.8 | 17.4 | – | –
17 | GCGAUUUUUAGAUUUUAAUAAUUUACAGAAGGUGAUAUACUUACAUGAGGAUCACCCAUGUUAUUCAAGGAUAUGUAGAUACUC | – | – | 308 | 31
18 | GGUUGUCAUCGUCAUCCUUUCGGUACAUGAGGAUCACCCAUGUAGGAUAUGCUGCAUUCGAUGUGGCAGAAGGGCGUGUGUGUU | 23.5 | 41 | – | –
19 | GACCGCGAGGAAGGAUAUGGAGCCUUAUUGGCUCCAGAAGGUCCAUAAAGGACAUGAGGAUCACCCAUGUGGUGAGAAGCGGUC | – | – | 2070 | 179
20 | GUAUUGAGAUAAGGAUAUAAGUCUAUGACAUGAGGAUCACCCAUGUGUGUUUUAGAAGGUAUUUCGGUAAUAUUGUUACAGUAA | – | – | 17.7 | 9.95
21 | GUUUAUUAUUAGAAGGUGCCAGCGAGAGCUGCACAUGAGGAUCACCCAUGUUGUCGGUGACGACGCAAGGAUAUGGUGGUGGAU | – | – | 300 | 91.5
22 | UGUUGUAUUACAGGAUAUCUAUUAUUGUUAUUUAGAGAAGGGUAUUCACAUGAGGAUCACCCAUGUAUAUACGAGGAAGUUGUG | – | – | 54.7 | 55.3
23 | UCGGGCAACCGAAAUAGGACGGCUGAGGAUAUGACAUGAGGAUCACCCAUGUACAGGGCCACAGGUCAGAAGGCAGCCUUUUGG | 161 | 36.5 | – | –
24 | CGCACUUAGCGAGGAUAUGUUAAACAUGAGGAUCACCCAUGUGAUUUAGUAUCAAUAUUAGUGAAACAGAAGGCGCUUAGUGCG | 14 | 13.2 | – | –
25 | GCGUGGUGUCUAGGAUAUGCCGUGCAACGAGGAGCAGAAGGAGACAUGAGGAUCACCCAUGUAAGCUUAGCCGCUCACAGAGGG | 26.8 | 73.7 | – | –
26 | UUUGCAUUCCGAGGAUAUUCAUAUAAUGACUACACAUGAGGAUCACCCAUGUGGCGAUAGCCUAGGGAGAAGGCGGUUUGCUUU | – | – | 20.3 | 17.8
27 | ACAAAUUAGUGAGGAUAUGCUUAAUUUAUAACUGCAGAAGGCACAUACCUCAAGACAUGAGGAUCACCCAUGUGGAAUAUAGAU | 25.4 | 62.8 | – | –
